# Source: PubChem BioAssay AID492951 (Molecular Libraries Program, Specialized Chemistry Center, …, 2010)
# Values without a mark were called inactive. Activity calls are given as the source filed them.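 How the source made its calls: active means inhibition above 10%; inactive means the rest.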
# Target: Hexokinase-4 (Homo sapiens) (UniProt P35557)
# Assay: human glucokinase inhibition, counter-screen for TbHK1 inhibitor project, biochemical, recombinant hGlck (AID 492951)
# Conditions: G6PDH-coupled NADH absorbance 340 nm, at 10 µM; stronger effect = higher value
# Summary of the method: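 Material: Recombinant human glucokinase, G6PDH-coupled | Medium: TEA buffer pH 7.9 with 3.3 mM MgCl2, 0.75 mM NAD+ | Also added: 20 mM glucose as reaction starter, plus 1 mM ATP | Compound dosing: One dose, 10 µM final | Schedule: 10 min preincubation at room temperature | Measured by: A340 of NADH | Repeats: Three replicates per compound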
# Chain of Hexokinase-4 (Homo sapiens) (P35557 whole entry, looked up): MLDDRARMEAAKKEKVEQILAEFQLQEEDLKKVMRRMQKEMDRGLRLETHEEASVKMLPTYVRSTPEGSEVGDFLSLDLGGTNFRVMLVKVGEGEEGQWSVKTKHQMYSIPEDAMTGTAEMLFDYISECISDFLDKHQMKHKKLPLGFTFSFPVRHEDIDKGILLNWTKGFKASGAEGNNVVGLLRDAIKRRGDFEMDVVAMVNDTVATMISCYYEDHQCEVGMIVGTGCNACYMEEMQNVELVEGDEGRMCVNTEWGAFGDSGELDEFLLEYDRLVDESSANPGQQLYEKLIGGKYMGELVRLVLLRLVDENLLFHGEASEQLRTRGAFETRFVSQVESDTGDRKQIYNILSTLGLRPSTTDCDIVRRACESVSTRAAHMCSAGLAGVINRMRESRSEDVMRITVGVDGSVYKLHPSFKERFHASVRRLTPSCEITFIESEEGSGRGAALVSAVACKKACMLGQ
SMILES,inhibition,outcome
Cn1sc(=O)c2ccccc21,56.2% (active),
O=C(Nc1cc(Cl)ccc1C(=O)O)c1ccc(C2CCC2)cc1,35.4% (active),
COc1cccc(NC(=O)Cn2sc3ccccc3c2=O)c1,2.9%,
CCc1ccc(C(=O)Nc2cc(Cl)ccc2C(=O)O)cc1,,inactive
CCc1ccc(C(=O)Nc2cc(Cl)ccc2C(=O)OC)cc1,14.5% (active),
COc1ccc(C(=O)Nc2cc(Cl)ccc2C(N)=O)cc1,17.9% (active),
COc1ccc(-c2cc3ccccc3[nH]2)cc1,30.3% (active),
O=C(Cn1sc2ccccc2c1=O)Nc1ccccc1C(F)(F)F,11.1% (active),
N#Cc1ccc2c(=O)n(-c3ccccc3)sc2c1,54% (active),
O=c1c2ccccc2sn1-c1ccc(Cl)cc1Cl,65.6% (active),
CN(C)S(=O)(=O)c1cccc(-n2sc3ccccc3c2=O)c1,22.1% (active),
Cc1cccc(C(=O)Nc2cc(Cl)ccc2C(=O)O)c1,,inactive
O=C(Nc1cc(Cl)ccc1C(=O)O)c1ccncc1,,inactive
CC(C)(C)c1ccc(C(=O)Nc2cc(Cl)c(Br)cc2C(=O)O)cc1,11.9% (active),
COc1ccc(C(=O)Nc2cc(Cl)ccc2[N+](=O)[O-])cc1,,inactive
COc1cccc(CC(=O)Nc2cc(Cl)ccc2C(=O)O)c1,,inactive
COC(=O)c1ccc(Cl)cc1NS(=O)(=O)c1ccc(OC)cc1,,inactive
O=C1c2cccc(Br)c2SCN1c1ccccc1,5.5%,
